Assay outcomes from PubChem BioAssay.
OX1R antag-1: blocks the human orexin 1 receptor; O43613; OX1R-expressing cells, FRET antagonist read-out; inhibition, % at 6.6 µM; 1.8% of 330,000 active; AID 485270; in the data active = inhibition mostly above about 38%, no sharp cut-off; inactive = mostly below about 40%;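 also: 0% = agonist challenge alone and 100% = reference antagonist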
OXTR potentiator: potentiators of human oxytocin receptor; P30559; CHO-OTR cells, Fluo-8 calcium fluorescence, potentiator mode; 0% = oxytocin EC15, 100% = EC100; activation, % at 3 µM; 0.061% of 320,000 active; AID 2445;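 active = activation above that plate's cutoff, the mean activation of tested compounds plus 3 SD, cut at about 6.6% in these data, passing the limit was not always enough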;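 also: 100% uses oxytocin at 75 nM as the full agonist control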
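Material: human OTR in CHO cells. Compound: 3.0 µM, one dose. Timing: compound 6 min at room temperature before oxytocin, 100 s read. Evaluation: % activation of max/min ratio relative to oxytocin controls. Replication: single well per compound, singlicate. Signal: Fluo-8 calcium dye fluorescence.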
V1aR counter: V1a receptor agonism, counter-screen for OXTR agonists. CHO-V1R cells, Fluo-8 calcium fluorescence, agonist mode; 0% DMSO, 100% 3 nM vasopressin. activation, % at 3 µM. 0.25% of 320,000 active. AID 2797. P37288;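 active = activation above the mean activation of all tested compounds plus 3 SD, per screening run, cut at about 20% in these data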;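 also: signal is peak over basal fluorescence ratio across a 100 second FLIPR read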
Target sequence (P37288 whole entry, looked up): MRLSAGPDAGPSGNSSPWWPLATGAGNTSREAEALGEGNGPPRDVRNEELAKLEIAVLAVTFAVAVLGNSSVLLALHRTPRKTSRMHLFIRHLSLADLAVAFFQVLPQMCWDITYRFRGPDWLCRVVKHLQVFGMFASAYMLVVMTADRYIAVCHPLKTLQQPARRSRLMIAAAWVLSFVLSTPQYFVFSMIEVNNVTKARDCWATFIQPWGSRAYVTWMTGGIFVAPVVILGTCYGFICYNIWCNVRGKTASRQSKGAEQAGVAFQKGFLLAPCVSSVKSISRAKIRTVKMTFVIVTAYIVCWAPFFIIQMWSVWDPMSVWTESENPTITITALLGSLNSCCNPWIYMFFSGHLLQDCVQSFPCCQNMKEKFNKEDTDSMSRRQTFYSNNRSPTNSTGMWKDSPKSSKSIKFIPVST
OX1R antag-2: human HCRTR1 antagonism; CHO/OX1R cells, Fluo-8 calcium fluorescence, orexin A; inhibition, % at 5 µM; 0.43% of 330,000 active; AID 434989;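 active = inhibition above its plate's threshold, mean inhibition of all tested compounds on the plate plus 3 SD, cut at about 37% in these data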;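 also: 0% = orexin A challenge wells and 100% = SB-334867-A antagonist wells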
OXTR agonist: human OXTR agonism; CHO-OTR cells, Fluo-8 calcium fluorescence; normalized: DMSO 0%, oxytocin 100%; 0.32% of 320,000 active; activation, % at 3 µM;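 active = activation above the mean of all tested compounds plus 3 SD, cutoff set per screening run, cut at about 20% in these data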;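 also: peak over basal fluorescence ratio from a 100 s FLIPR kinetic read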
CHO parental Ca: counter-screen for OX1R antagonists: effect in parental CHO cells; parental CHO-K1, ATP-induced calcium, Fluo-8 fluorescence; inhibition, % at 5.6 µM; 0.63% of 330,000 active; AID 463079;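 active = inhibition above that plate's mean sample inhibition plus 3 SD, cut at about 26% in these data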;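 also: 0% = ATP-challenged DMSO wells and 100% = DMSO wells without ATP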
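Measured by: calcium-sensitive Fluo-8 fluorescence / Test system: CHO parental line / Controls: ATP-challenged DMSO wells low, unchallenged DMSO wells high / Measure: % inhibition / Compound: single nominal dose of 5.6 µM per compound / Replicates: single well per compound, no replicates / Reagent: ATP as calcium-mobilizing challenge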
Active calls of the source: *. An excerpt weighted towards active compounds, which were near 2.7% of everything screened.

SMILES | OX1R antag-1 | OXTR potentiator | V1aR counter | OX1R antag-2 | OXTR agonist | CHO parental Ca
CCc1sc(C(=O)NCCCn2ccnc2)cc1Br | 3 | -8 | -1 | -23 | 0 | -5
O=C(Cn1cnc2ccccc21)N1CCc2ccccc21 | 3 | -1 | 1 | 2 | 1 | -9
COc1cc(C(=O)O)ccc1OCC(=O)N1CCOCC1 | 17 | -8 | 0 | -16 | 0 | -15
O=C(O)c1ccccc1Nc1cc(Cl)c2nonc2c1[N+](=O)[O-] | 61* | 4 | -1 | -5 | 0 | -9
OCCN1CCOCCOc2ccccc2OCCOCC1 | 10 | -4 | 0 | 10 | 0 | 8
Nc1nonc1-n1nnc(C(=O)N/N=C/c2cc(Br)cs2)c1-c1ccccc1 | 51* | -10 | 5 | 1 | 12 | 1
N=c1c(C(=O)NCC2CCCO2)cc2c(=O)n3ccccc3nc2n1Cc1cccnc1 (stereo unspecified) | 73* | -4 | 0 | -3 | 0 | 2
COc1ccc2[nH]c3c(c2c1)CCn1c-3nc2ccccc2c1=O | 47* | -5 | -1 | 9 | -1 | -7
Cc1ccc(Cn2nnc3c(=O)n(CC(=O)OCc4ccccc4)cnc32)cc1 | 9 | -3 | 4 | 36 | 2 | 31*
CCOc1cc(/C=C2\SC(=S)N(NS(=O)(=O)c3ccccc3)C2=O)ccc1O | 29 | -19 | 12 | -7 | 8 | -1
Cc1cccc(C)c1N(CC(O)Cn1c2ccccc2c2ccccc21)S(C)(=O)=O (stereo unspecified) | 32 | -8 | 7 | 13 | 8 | -9
N#Cc1c(=O)c2nc(NCc3ccccc3)ncc2n2ccccc12 | 62* | 1 | 1 | 13 | 0 | -3
COc1ccc(OCc2nnc(SCC(=O)Nc3ccccc3C#N)o2)cc1 | 17 | 1 | 0 | -11 | 1 | -3
CCc1cccc(CC)c1NC(=O)COC(=O)C1(c2ccc(Cl)cc2)CCCC1 | 30 | -11 | 1 | -21 | 1 | -22
CCOC(=O)c1ccc(-c2ccc3oc(-c4ccsc4)cc(=O)c3c2)cc1F | 8 | -6 | 0 | -31 | 0 | -10
O=C(NCCc1ccccc1)/C(=C\c1cccc([N+](=O)[O-])c1)NC(=O)c1ccco1 | 53* | 0 | 0 | -23 | -2 | -13
O=C1c2ccccc2C(=O)N1CCc1nc2ccccc2c(=O)n1-c1ccccn1 | 62* | -9 | -1 | -12 | -2 | -7
O=C(COc1ccccc1C(=O)O)Nc1nc2ccc([N+](=O)[O-])cc2s1 | 59* | -30 | 10 | 37 | 15 | 42*
COc1ccccc1NS(=O)(=O)c1ccc(O)c(C(=O)OCC(=O)Nc2ccccc2F)c1 | 15 | -9 | 1 | -6 | 0 | -14
Cc1cc(=O)oc2cc(OCC(=O)N3CCOCC3)c(Cl)cc12 | 6 | 0 | 0 | -16 | 2 | -17
CCc1c(C2(O)CCCCC2)[nH]c2cc(C(F)(F)F)ccc12 | 64* | -4 | -1 | 45* | 3 | -4
COc1cccc(Nc2cc(C)c3ccccc3n2)c1 | 49* | -6 | -1 | -30 | -2 | -28
COc1ccc(CNC(=O)COc2cc3c(c4oc(=O)cc(C)c24)CCC(C)(C)O3)cc1OC | 42* | 1 | -1 | -17 | 0 | -9
NC(=O)C1CCN(c2nc(-c3ccc(F)cc3)cs2)CC1 | 57* | -4 | 1 | -4 | 1 | -6
CCOC(=O)C1(Cc2ccccc2)CCN(Cc2cccc3c2OCO3)CC1 | 72* | -13 | 1 | 8 | 1 | -16
C=CCc1ccc(OCC(O)CO)c(OC)c1 (stereo unspecified) | -10 | 1 | 1 | -5 | -1 | -2
O=C(CCCN1C(=O)/C(=C/c2ccccc2OC(F)F)SC1=S)Nc1cccnc1 | 18 | -11 | -1 | 13 | -2 | -24
CC(C)N(C(=O)Cn1c(=O)oc2ccccc21)c1ccccc1 | 7 | -2 | 2 | -34 | 1 | -1
O=C(CNC(=O)c1ccc2c(c1)OCO2)N/N=C/c1cc(Br)ccc1O | 48* | -2 | 0 | 3 | -1 | 7
